# Results of several laboratories.
# INSR: Insulin receptor (INSR, Homo sapiens, UniProt P06213)
# INSR phosphorylated: Insulin receptor, phosphorylated (INSR, Homo sapiens, UniProt P06213)
Compound,target,assay,conditions,measurement,result
Cc1ccc(Nc2nccc(N(C)c3ccc4c(C)n(C)nc4c3)n2)cc1S(N)(=O)=O,INSR,"enzyme activity, inhibitor",0.3 µM,inhibition,6%
CS(=O)(=O)Nc1cccc(-c2csc(NC(=O)CSc3nc4nccnc4c(=O)n3CCc3ccccc3)n2)c1,INSR,"enzyme activity, inhibitor",10 µM,inhibition,1%
CNC(=O)c1ccccc1Nc1cc(Nc2ccc(N3CCOCC3)cc2OC)ncc1C(F)(F)F,INSR,"enzyme activity, inhibitor",1 µM,inhibition,> 50%
CN(c1ncccc1CNc1nc(Nc2ccc3c(c2)CC(=O)N3)ncc1C(F)(F)F)S(C)(=O)=O,INSR,"enzyme activity, inhibitor",1 µM,inhibition,57.2%
Cc1ccc(C(=O)NCc2ccsc2)cc1C#Cc1cn(C(C)C)c2ncnc(N)c12,INSR,"enzyme activity, inhibitor",1 µM,activity vs control,82%
CNc1cccc2cc(C(=O)Nc3ccc(C(=O)O)cc3)c(=O)[nH]c12,INSR,"enzyme activity, inhibitor",10 µM,inhibition,5.2%
Nc1ncnc2occ(-c3ccc(NC(=O)Nc4cc(C(F)(F)F)ccc4F)cc3)c12,INSR,cell-free assay,20 µM,remaining signal,3.2%
CNCc1ccc(-c2cc(-c3nc(-c4ccc(S(=O)(=O)C(C)C)cc4)cnc3N)on2)cc1,INSR,"enzyme activity, inhibitor",2 µM,inhibition,0%
C[C@@H]1CN(c2cc(-c3nn(C)c4ccc(OC5(C)CC5)cc34)ncn2)C[C@H](C)O1,INSR,"cell-free assay, competition with immobilised ligand",1 µM,remaining binding,100%
COc1cc2ncnc(Nc3ccc(Oc4ccccc4)c(C)c3C)c2cc1OC,INSR,"enzyme activity, inhibitor",1 µM,inhibition,5%
CN1CC(Oc2cnc(C#N)cc2-c2ccn3nc(NC(=O)C4CC4)cc3c2)C1,INSR phosphorylated,"enzyme activity, inhibitor",1 µM,inhibition,1%
O=C(NCc1ncc(C(F)(F)F)cc1Cl)c1ccc2c(c1)C1(CCS(=O)(=O)CC1)[C@@H](C1CC1)N2S(=O)(=O)c1ccc(F)cc1,INSR,"cell-free assay, competition with immobilised ligand",1 µM,remaining binding,100%
CN(C)C1CCN(CC#Cc2nn(C3CCCC3)c3nc(NCc4ccccc4)ncc23)C1 (centres unmarked),INSR,"enzyme activity, inhibitor, FRET",0.1 µM,inhibition,7%
FC(F)(F)c1ccc2c(c1)nc(-c1cccnc1)n2C1CC1,INSR,"cell-free assay, competition with immobilised ligand",1 µM,remaining binding,100%
CC/C(=N\NC(=O)NCc1cccc(O)c1)c1ccc(O)c(C)c1O,INSR,"enzyme activity, inhibitor",0.1 µM,inhibition,0.1%
O=C1CCc2cc(Nc3cc(OC4CCOCC4)c([N+](=O)[O-])cc3Cl)ccc2N1,INSR,"cell-free assay, competition with immobilised ligand",1 µM,remaining binding,93%
N#CCCc1ccc2c(c1)-c1[nH]c3ccc([N+](=O)[O-])cc3c1CC(=O)N2,INSR,cell-free assay,0.5 µM,remaining signal,94.1%
O=C(NC[C@@H]1[C@H]2CN(C(=O)OCc3cc(C(F)(F)F)cc(C(F)(F)F)c3)C[C@@H]12)c1ccc2[nH]nnc2c1,INSR,"cell-free assay, competition with immobilised ligand",1 µM,remaining binding,83%
Cc1cc(NC(=O)c2cccc3cc(-c4cccc5[nH]nc(N)c45)ccc23)ccc1F,INSR phosphorylated,"enzyme activity, inhibitor",0.1 µM,activity vs control,91%
Cc1nc(C2CCN(C(=O)c3ccc(OC(F)(F)F)cc3N)CC2)c2ncc(N3CCN(C)CC3)cc2n1,INSR,"cell-free assay, competition with immobilised ligand",1 µM,remaining binding,93%
C[C@@H]1CCN(C(=O)CC#N)C[C@@H]1N(C)c1ncnc2[nH]ccc12,INSR,cell-free assay,0.5 µM,remaining signal,101%
CO[C@@H](C)c1c(Nc2ccc([C@H](N(C)C(=O)C3CCS(=O)(=O)CC3)C(F)(F)F)cc2)cnc2cc(Cl)nn12,INSR,"cell-free assay, competition with immobilised ligand",1 µM,remaining binding,87%
Cc1ccc(C(=O)Nc2ccc(CN3CCN(C)CC3)c(C(F)(F)F)c2)cc1C#Cc1cnc2cccnn12,INSR,cell-free assay,23.5 nM,remaining signal,85%
